Here are results for 33 molecules from ChEMBL document CHEMBL1759847, “Design and synthesis of isoquinolines and benzimidazoles as RAF kinase inhibitors” (Bioorg Med Chem Lett, 2011).

Structures are written as SMILES.

Chain of RAF proto-oncogene serine/threonine-protein kinase (P04049 whole entry): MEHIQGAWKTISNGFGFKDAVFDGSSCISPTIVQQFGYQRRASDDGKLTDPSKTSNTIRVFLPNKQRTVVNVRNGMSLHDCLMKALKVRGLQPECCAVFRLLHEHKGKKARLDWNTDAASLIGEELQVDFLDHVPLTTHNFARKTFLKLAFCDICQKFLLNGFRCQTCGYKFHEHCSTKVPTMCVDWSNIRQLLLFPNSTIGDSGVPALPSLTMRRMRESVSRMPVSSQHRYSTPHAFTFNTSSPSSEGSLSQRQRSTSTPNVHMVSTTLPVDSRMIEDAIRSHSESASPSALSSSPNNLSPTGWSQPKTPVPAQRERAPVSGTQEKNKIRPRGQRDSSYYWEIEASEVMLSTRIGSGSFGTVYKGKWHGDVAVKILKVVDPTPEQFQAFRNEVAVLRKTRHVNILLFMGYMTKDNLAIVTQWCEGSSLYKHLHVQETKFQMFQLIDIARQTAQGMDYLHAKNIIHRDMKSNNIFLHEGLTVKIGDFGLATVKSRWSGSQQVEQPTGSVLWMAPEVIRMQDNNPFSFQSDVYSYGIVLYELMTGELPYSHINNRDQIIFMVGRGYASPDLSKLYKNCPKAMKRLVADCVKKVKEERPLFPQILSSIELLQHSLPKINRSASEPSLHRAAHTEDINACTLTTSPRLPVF

This assay has as its target RAF proto-oncogene serine/threonine-protein kinase (Homo sapiens, UniProt P04049). The assay can be described thus: Inhibition of human cRAF using [gamma-33P-ATP] as a substrate by scintillation counting. An outline of the steps:
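Recombinant human c-RAF (5–10 mU) in 25 mM Tris pH 7.5 with 0.02 mM EGTA, 10 mM Mg acetate and 0.66 mg/mL myelin basic protein as phosphoacceptor; started by adding MgATP mix containing [γ-33P]ATP (approx. 500 cpm/pmol). Incubated 40 min at room temperature, stopped with 3% phosphoric acid, spotted on P30 filtermat, washed, dried and counted by scintillation.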
On to `CNC(=O)c1cc2ccc(CCNC(=O)Nc3cc(C)c(Cl)cc3OC)cc2cn1`, for which 190 nM corresponded to half-maximal inhibition (IC50). For `CNC(=O)c1cc2ccc(CCNC(=O)Nc3cccc(C(F)(F)F)c3)cc2cn1` the value was 360 nM; for `CNC(=O)c1cc2ccc(CCNC(=O)Nc3cccc(OC(F)(F)F)c3)cc2cn1`, 260 nM; for `CNC(=O)c1cc2ccc(CCNC(=O)Nc3cccc(S(=O)(=O)C(F)(F)F)c3)cc2cn1`, 200 nM. Then `CNC(=O)c1cc2ccc(CCNC(=O)Nc3ccc(C(F)(F)F)cc3)cc2cn1`, with 370 nM; and `CNC(=O)c1cc2ccc(CCNC(=O)Nc3ccc(C)c(C(F)(F)F)c3)cc2cn1`, with 200 nM.

In the case of `CNC(=O)c1cc2ccc(CCNC(=O)Nc3ccc(Cl)c(C(F)(F)F)c3)cc2cn1`, the IC50 was 160 nM. Then `CNC(=O)c1cc2ccc(CCNC(=O)Nc3ccc(F)c(C(F)(F)F)c3)cc2cn1`, with 240 nM. As for `CNC(=O)c1cc2ccc(CCNC(=O)Nc3cc(C(F)(F)F)ccc3F)cc2cn1`, the midpoint of inhibition, the IC50, lay at 250 nM.

For the molecule `CNC(=O)c1cc2ccc(CCNC(=O)Nc3cc(C(F)(F)F)ccc3OC)cc2cn1`, the IC50 is 120 nM.

`CNC(=O)c1cc2ccc(CCNC(=O)Nc3cc(C(F)(F)F)ccc3OCCN(C)C)cc2cn1` gave a half-inhibitory concentration (IC50) of 450 nM.

The molecule `CNC(=O)c1cc2ccc(CCNC(=O)Nc3cc(Cl)c(C)cc3OC)cc2cn1` showed an IC50 of 110 nM. Then `CNC(=O)c1cc2ccc(CCNC(=O)Nc3cc(C(F)(F)F)c(Cl)cc3OC)cc2cn1`, with 80 nM; and `CNC(=O)c1cc2ccc(CCNC(=O)Nc3cc(C(F)(F)F)c(Cl)cc3OCCN(C)C)cc2cn1`, with 340 nM; and `CNC(=O)c1nc2ccc(CCNC(=O)Nc3cc(C(F)(F)F)ccc3OC)cc2[nH]1`, with 340 nM.

The molecule `COC(=O)Nc1nc2ccc(CCNC(=O)Nc3cc(C(F)(F)F)ccc3OC)cc2[nH]1` showed an IC50 of 810 nM. For `COc1ccc(C(F)(F)F)cc1NC(=O)NCCc1ccc2nc(NC(C)=O)[nH]c2c1` the value was 170 nM. With `CNC(=O)c1nc2ccc(CCNC(=O)Nc3ccc(Cl)c(C(F)(F)F)c3)cc2[nH]1`, the IC50 stood at 280 nM.

In the case of `COC(=O)Nc1nc2ccc(CCNC(=O)Nc3ccc(Cl)c(C(F)(F)F)c3)cc2[nH]1`, inhibition was half-maximal at 660 nM (IC50). Then `CC(=O)Nc1nc2ccc(CCNC(=O)Nc3ccc(Cl)c(C(F)(F)F)c3)cc2[nH]1`, with 140 nM; and `CC(=O)Nc1nc2ccc(CCNC(=O)Nc3cccc(C(F)(F)F)c3)cc2[nH]1`, with 480 nM; and `CC(=O)Nc1nc2ccc(CCNC(=O)Nc3ccc(Cl)c(Cl)c3)cc2[nH]1`, with 480 nM.

As for `CC(=O)Nc1nc2ccc(CCNC(=O)Nc3ccc(C)c(Cl)c3)cc2[nH]1`, the IC50 was found to be 530 nM. As for `COc1cc(C)c(Cl)cc1NC(=O)NCCc1ccc2nc(NC(C)=O)[nH]c2c1`, the IC50 worked out at 190 nM. Then `COc1cc(Cl)c(C)cc1NC(=O)NCCc1ccc2nc(NC(C)=O)[nH]c2c1`, with 320 nM; and `CNCCOc1ccc(C)cc1NC(=O)NCCc1ccc2nc(NC(C)=O)[nH]c2c1`, with 580 nM. Then `CNCCOc1cc(Cl)c(C)cc1NC(=O)NCCc1ccc2nc(NC(C)=O)[nH]c2c1`, with 490 nM; and `CNCCOc1ccc(C(F)(F)F)cc1NC(=O)NCCc1ccc2nc(NC(C)=O)[nH]c2c1`, with 210 nM. For `CNCCOc1cc(Cl)c(C(F)(F)F)cc1NC(=O)NCCc1ccc2nc(NC(C)=O)[nH]c2c1` the value was 230 nM.

For the molecule `CC(=O)Nc1nc2ccc(CCNC(=O)Nc3cc(C)c(Cl)cc3OCCN)cc2[nH]1`, the midpoint of inhibition, the IC50, lay at 550 nM. Then `CC(=O)Nc1nc2ccc(CCNC(=O)Nc3cc(C(F)(F)F)ccc3OCCN)cc2[nH]1`, with 250 nM; and `CC(=O)Nc1nc2ccc(CCNC(=O)Nc3cc(C(F)(F)F)c(Cl)cc3OCCN)cc2[nH]1`, with 180 nM.

Consider `CC(=O)Nc1nc2ccc(CCNC(=O)Nc3cc(C(F)(F)F)ccc3OCC3CCCN3)cc2[nH]1` (stereo not drawn), for which 230 nM corresponded to half-maximal inhibition (IC50).
